Legend:
Type in all cases: in vitro ADME
CYP1A2 = target: T1, CYP1A2 (Homo sapiens, UniProt P05177); assay: C152 metabolism
T1 sequence (P05177 2-516 limits assumed): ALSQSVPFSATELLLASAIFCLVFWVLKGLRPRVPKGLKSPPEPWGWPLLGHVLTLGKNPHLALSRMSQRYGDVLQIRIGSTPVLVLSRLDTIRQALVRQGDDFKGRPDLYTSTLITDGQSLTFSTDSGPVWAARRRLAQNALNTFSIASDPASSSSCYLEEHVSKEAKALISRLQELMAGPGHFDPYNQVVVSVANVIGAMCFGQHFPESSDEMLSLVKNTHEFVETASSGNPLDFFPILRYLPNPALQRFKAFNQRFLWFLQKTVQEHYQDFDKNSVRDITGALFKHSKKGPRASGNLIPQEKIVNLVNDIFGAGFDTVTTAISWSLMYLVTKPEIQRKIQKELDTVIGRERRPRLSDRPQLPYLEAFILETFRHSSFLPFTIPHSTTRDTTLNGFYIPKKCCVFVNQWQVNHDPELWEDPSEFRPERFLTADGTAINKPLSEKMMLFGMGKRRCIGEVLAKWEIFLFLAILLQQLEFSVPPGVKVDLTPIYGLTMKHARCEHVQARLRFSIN

CYP2C8 [1] = target: T2, CYP2C8 (Homo sapiens, UniProt P10632); assay: C152 metabolism
T2 sequence (P10632 1-490): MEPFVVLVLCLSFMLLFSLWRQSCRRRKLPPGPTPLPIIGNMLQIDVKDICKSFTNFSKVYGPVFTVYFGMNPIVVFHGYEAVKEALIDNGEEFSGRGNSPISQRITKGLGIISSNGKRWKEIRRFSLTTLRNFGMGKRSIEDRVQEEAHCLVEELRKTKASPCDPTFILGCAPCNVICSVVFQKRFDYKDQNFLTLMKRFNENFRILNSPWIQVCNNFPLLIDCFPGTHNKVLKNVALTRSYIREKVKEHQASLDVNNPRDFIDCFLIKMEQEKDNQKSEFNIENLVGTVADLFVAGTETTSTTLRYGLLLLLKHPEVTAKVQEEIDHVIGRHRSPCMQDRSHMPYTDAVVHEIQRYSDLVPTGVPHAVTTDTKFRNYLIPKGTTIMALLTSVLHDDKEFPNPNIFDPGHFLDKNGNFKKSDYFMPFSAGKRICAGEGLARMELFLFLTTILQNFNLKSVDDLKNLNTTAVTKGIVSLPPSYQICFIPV

CYP3A4 [2] = target: T3, CYP3A4 (Homo sapiens, UniProt P08684); assay: C152 metabolism; details: for Specific rate: CYP3A4
Outline: (§1)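 Human P450s in Supersomes that co-express human CPR and cytochrome b5. Reaction in 0.1 M Na-HEPES pH 7.4 with 60 mM KCl, stirred at 30 °C. C152 0.1–30 μM added from acetone stock; 200 μM NADPH starts it. Fluorescence rise read at 500 nm (isosbestic, mono-demethylation step). Rate is the linear slope over 3–5 min, scaled by the C151–C152 fluorescence difference. Michaelis–Menten or Hill fit, Vmax per P450, 2–6 runs; rate at 30 μM computed from fit.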

CYP3A5 = CYP3A5 (Homo sapiens, UniProt P20815); assay: C152 metabolism; details: for Specific rate: CYP3A5
Outline: as §1

CYP2A6 = CYP2A6 (Homo sapiens, UniProt P11509); assay: C152 metabolism by Supersomes containing CYP2A6; details: recombinant CYP2A6 Supersomes
CYP3A4 [3] = target: T3, CYP3A4; assay: Formation of C151 from C152; details: SS(3A4)
Outline: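 Probes hold 5–20 pmol P450 in 0.1 M Na-HEPES pH 7.4 with 60 mM KCl. C152 added from 0.5 or 4 mM acetone stock; reaction started with 500 μM NADPH (final), run 5 min at 30 °C with shaking. Quenched with isopropanol containing phenacetin internal standard, then centrifuged. C151 quantified by reverse-phase LC with ESI-positive MRM MS/MS (m/z 230.16→157.2). Michaelis–Menten or Hill fit; normalized per P450 (Supersomes) or CPR (HLM).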

CYP2B6 = target: T4, CYP2B6 (Homo sapiens, UniProt P20813); assay: Projected involvement in C152 metabolism in HLM
T4 sequence (P20813 1-491): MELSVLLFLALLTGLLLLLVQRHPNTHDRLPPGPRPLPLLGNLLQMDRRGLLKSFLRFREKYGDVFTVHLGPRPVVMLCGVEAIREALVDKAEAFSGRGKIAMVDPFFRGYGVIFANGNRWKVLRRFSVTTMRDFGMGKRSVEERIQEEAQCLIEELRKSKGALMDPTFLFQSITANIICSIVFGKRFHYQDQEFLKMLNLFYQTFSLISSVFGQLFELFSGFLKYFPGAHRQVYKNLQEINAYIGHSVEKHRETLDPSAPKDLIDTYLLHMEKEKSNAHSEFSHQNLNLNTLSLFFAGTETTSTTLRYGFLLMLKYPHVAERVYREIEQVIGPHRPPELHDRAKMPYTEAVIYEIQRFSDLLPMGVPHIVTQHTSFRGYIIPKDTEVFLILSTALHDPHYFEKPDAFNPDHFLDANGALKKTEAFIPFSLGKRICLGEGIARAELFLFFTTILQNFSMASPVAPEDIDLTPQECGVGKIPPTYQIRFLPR
Outline: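 Calculated values, no new incubations. Each of seven C152-metabolizing P450s has a fractional content in the pooled HLM P450 pool (LC-MS/MS MRM). That fraction is multiplied by its Supersome Vmax (saturation) or by its rate at 30 μM C152 from Hill or Michaelis–Menten parameters. Expected participation (% TNR) is each normalized rate divided by the sum of all seven.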

CYP2C8 [4] = target: T2, CYP2C8; assay: Projected involvement in C152 metabolism in HLM
[5] = at 30 μM C152, calculated from fit parameters
[6] = at saturation (Vmax in Supersomes)
[7] = at saturation of all P450 species

CYP3A5, sequence (P20815 whole entry): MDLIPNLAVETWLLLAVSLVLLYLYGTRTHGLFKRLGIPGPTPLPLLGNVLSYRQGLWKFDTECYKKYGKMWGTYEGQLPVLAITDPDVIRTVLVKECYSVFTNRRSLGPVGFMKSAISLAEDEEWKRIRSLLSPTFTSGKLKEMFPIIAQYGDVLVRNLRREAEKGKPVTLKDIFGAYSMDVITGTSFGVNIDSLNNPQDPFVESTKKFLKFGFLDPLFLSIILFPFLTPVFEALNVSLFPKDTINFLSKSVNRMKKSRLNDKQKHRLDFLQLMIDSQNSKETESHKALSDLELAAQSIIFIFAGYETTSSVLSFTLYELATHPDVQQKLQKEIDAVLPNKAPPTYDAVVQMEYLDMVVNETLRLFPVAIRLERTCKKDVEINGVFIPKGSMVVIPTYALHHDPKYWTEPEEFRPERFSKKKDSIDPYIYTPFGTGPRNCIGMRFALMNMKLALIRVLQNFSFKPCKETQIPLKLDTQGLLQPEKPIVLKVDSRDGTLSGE
T3 sequence (P08684 2-503 limits assumed): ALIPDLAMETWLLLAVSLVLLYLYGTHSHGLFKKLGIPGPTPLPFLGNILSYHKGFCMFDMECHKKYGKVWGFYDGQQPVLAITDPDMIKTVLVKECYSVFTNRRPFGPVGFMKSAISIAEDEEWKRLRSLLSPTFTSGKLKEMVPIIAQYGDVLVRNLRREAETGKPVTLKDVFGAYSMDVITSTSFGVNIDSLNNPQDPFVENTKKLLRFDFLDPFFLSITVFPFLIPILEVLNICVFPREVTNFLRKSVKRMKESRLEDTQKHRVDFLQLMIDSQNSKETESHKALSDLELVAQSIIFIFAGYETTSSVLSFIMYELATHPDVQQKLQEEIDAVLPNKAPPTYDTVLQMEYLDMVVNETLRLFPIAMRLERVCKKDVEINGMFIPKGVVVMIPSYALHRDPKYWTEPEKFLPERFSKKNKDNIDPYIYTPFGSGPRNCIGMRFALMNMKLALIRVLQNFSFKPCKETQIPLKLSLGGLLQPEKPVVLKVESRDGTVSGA
CYP2A6, sequence (P11509 whole entry): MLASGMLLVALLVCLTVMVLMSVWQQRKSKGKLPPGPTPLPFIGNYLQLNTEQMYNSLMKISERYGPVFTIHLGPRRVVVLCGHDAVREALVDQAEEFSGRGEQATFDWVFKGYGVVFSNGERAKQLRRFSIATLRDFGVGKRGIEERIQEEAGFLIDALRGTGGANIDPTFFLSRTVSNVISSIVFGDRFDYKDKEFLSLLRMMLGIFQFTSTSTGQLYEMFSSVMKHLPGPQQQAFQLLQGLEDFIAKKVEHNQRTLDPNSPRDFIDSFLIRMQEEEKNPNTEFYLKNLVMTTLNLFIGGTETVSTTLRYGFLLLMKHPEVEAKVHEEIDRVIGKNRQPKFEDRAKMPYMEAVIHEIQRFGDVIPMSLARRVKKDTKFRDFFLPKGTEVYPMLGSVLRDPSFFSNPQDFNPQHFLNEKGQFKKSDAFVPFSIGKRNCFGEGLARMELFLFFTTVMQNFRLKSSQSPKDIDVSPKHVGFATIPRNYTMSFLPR

With `CN(C)c1ccc2c(C(F)(F)F)cc(=O)oc2c1` [C152, 7-Dimethylamino-4-trifluromethylcoumarin] the Specific rate (CYP1A2; CYP1A2, at 30 μM C152, calculated from fit parameters) was 4.5 min⁻¹, the Specific rate (CYP1A2; CYP1A2, at saturation (Vmax in Supersomes)) was 5.0 min⁻¹ and the “C151 formed (both methods: LC-MS/MS and scanning fluorimetry)” value (CYP1A2; CYP1A2, fraction in total rate of C152 metabolism) was 20–25%. For the same compound, the “Vmax (C152 metabolism, fluorimetric assay)” value (CYP1A2; SS(1A2), mol C152 per mol P450 per min) was 5.0 ± 1.1 min⁻¹, the “Fraction of C151 formed, Fluorimetry” value (CYP1A2; SS(1A2), scanning fluorimetry with PCA) was 26±7% and the Km (CYP1A2; read-out: KM or S50 (C152 metabolism, fluorimetric assay), SS(1A2), Michaelis-Menten fit, 30 °C, pH 7.4) was 2.9 ± 1.7 µM. The Specific rate (CYP2C8 [1]; CYP2C8, at 30 μM C152, calculated from fit parameters) was 1.9 min⁻¹, the “N, Hill coefficient (C152 metabolism, fluorimetric assay)” value (CYP2C8 [1]; SS(2C8)) was 2.6±0.3 and the “Vmax (C152 metabolism, fluorimetric assay)” value (CYP2C8 [1]; SS(2C8), mol C152 per mol P450 per min) was 2.6 ± 0.8 min⁻¹. For the same compound, the Km (CYP2C8 [1]; read-out: KM or S50 (C152 metabolism, fluorimetric assay), SS(2C8), Hill fit (S50), 30 °C, pH 7.4) was 12 ± 6 µM, the Specific rate (CYP3A4 [2]; [5]) was 16.5 min⁻¹ and the Specific rate (CYP3A4 [2]; [6]) was 17.3 min⁻¹. The “N, Hill coefficient (C152 metabolism, fluorimetric assay)” value (CYP3A4 [2]; SS(3A4)) was 1.6±0.2, the “Vmax (C152 metabolism, fluorimetric assay)” value (CYP3A4 [2]; SS(3A4), mol C152 per mol P450 per min) was 17 ± 3 min⁻¹ and the “Fraction of C151 formed, Fluorimetry” value (CYP3A4 [2]; SS(3A4), scanning fluorimetry with PCA) was 2.5±0.3%. For the same compound, the Km (CYP3A4 [2]; read-out: KM or S50 (C152 metabolism, fluorimetric assay), SS(3A4), Hill fit (S50), 30 °C, pH 7.4) was 4.5 ± 1.2 µM, the Specific rate (CYP3A5; [5]) was 9.5 min⁻¹ and the Specific rate (CYP3A5; [6]) was 15.3 min⁻¹. The “Vmax (C152 metabolism, fluorimetric assay)” value (CYP3A5; SS(3A5), mol C152 per mol P450 per min) was 15 ± 4 min⁻¹, the Km (CYP3A5; read-out: KM or S50 (C152 metabolism, fluorimetric assay), SS(3A5), Michaelis-Menten fit, 30 °C, pH 7.4) was 19 ± 9 µM and the “activity with C152” value (CYP2A6) was “no detectable activity”. The “N, Hill coefficient (Formation of C151, LC-MS)” value (CYP3A4 [3]) was 1.4±0.4, the “Fraction of C151 formed, LC-MS” value (CYP3A4 [3]; C151 formed over total C152 metabolized) was 5.4±2.4% and the “Vmax (Formation of C151, LC-MS)” value (CYP3A4 [3]; mol C151 formed per mol P450 per min) was 0.94 ± 0.41 min⁻¹. The Km (CYP3A4 [3]; read-out: KM or S50 (Formation of C151, LC-MS), Hill fit (S50)) was 6.4 ± 1.1 µM, the Normalized rate (CYP2B6; at 30 μM C152) was 0.863 min⁻¹ and the Expected participation (CYP2B6; at 30 μM C152, % TNR) was 7.10%. The Normalized rate (CYP2B6; [7]) was 0.914 min⁻¹, the Normalized rate (CYP2C8 [4]; at 30 μM C152) was 0.020 min⁻¹ and the Expected participation (CYP2C8 [4]; at 30 μM C152, % TNR) was 0.16%. For the same compound, the Normalized rate (CYP2C8 [4]; [7]) was 0.022 min⁻¹ and the Expected participation (CYP2C8 [4]; at saturation of all P450 species, % TNR) was 0.17%.

Reference: PMC7740640 (Xenobiotica; the fate of foreign compounds in biological …, 2020)
